In ChEMBL document CHEMBL1124591, “Polyfluoro 1,3-diketones as systemic insecticides” (1989):

How the values were obtained:
Format in all cases: functional
Stomoxys calcitrans [1] = assay: In vitro insecticidal activity in bovine serum against adult stable fly
In short: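 Twenty chilled 5-day-old hungry adult Stomoxys calcitrans in covered petri dish exposed to compound in bovine serum on saturated dental wick, incubated 24 or 48 h.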

Calliphoridae [2] = assay: In vitro insecticidal activity in bovine serum against Blowfly larvae
In short: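 In vitro bait: ~50 first-instar blowflies placed on dental wick saturated with compound in bovine serum, in loosely plugged tube, 27 °C, 55% RH, under fluorescent light, 24 h.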

Stomoxys calcitrans [3] = assay: In vitro insecticidal activity against adult stable fly in serum collected from calves administered with 0.50 mg/kg; settings: dose 0.5 mg/kg
Stomoxys calcitrans [4] = assay: In vitro insecticidal activity against adult stable fly in serum collected from calves administered with 0.35 mg/kg
Stomoxys calcitrans [5] = assay: In vivo insecticidal activity against adult stable fly in serum collected from calves administered with 0.50 mg/kg; settings: dose 0.5 mg/kg
Stomoxys calcitrans [6] = assay: In vivo insecticidal activity against adult stable fly in serum collected from calves administered with 1 mg/kg
Stomoxys calcitrans [7] = assay: In vitro insecticidal activity against adult stable fly in serum collected from calves administered with 1.00 mg/kg
Calliphoridae [8] = assay: In vivo insecticidal activity against Larval blowfly from calves administered with 0.50 mg/kg; settings: dose 0.5 mg/kg
In short: (§1)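 Calves dosed daily intraruminally through implanted rumen tube with diketone in 5 mL PEG-200 (vehicle and untreated controls). Daily serum fed on saturated dental wick to ~50 first-instar blowflies, 27 °C, 55% RH; mortality after 48 h (24 h where noted); day of onset of ≥50% mortality recorded.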

Calliphoridae [9] = assay: In vivo insecticidal activity against Larval blowfly from calves administered with 0.20 mg/kg; settings: dose 0.2 mg/kg; in short: as §1
Stomoxys calcitrans [10] = assay: Mortality percentage on day 5 in Adult stable flies after their exposure to sera for 24 hours, from the cattle, administered with the compound at 5 mg/kg
In short: (§2)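 Calves given single intraruminal 5 mg/kg in 5 mL PEG-200 (two treated, one vehicle, one untreated). Blood taken pre-dose, 2, 5, 24 h, then daily; serum on saturated dental wick fed to adult stable flies (20/dish) or ~50 first-instar blowflies (27 °C, 55% RH); % mortality after 24 h exposure.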

Calliphoridae [11] = assay: Mortality percentage on day 5 in Blowfly larvae after their exposure to sera for 24 hours, from the cattle administered with the compound at 5 mg/kg; in short: as §2
Stomoxys calcitrans [12] = assay: In vivo insecticidal activity against adult stable fly in serum collected from calves administered with 1.0 mg/kg
Stomoxys calcitrans [13] = assay: Mortality percentage on day 3 in Adult stable flies after their exposure to sera for 24 hours, from the cattle, administered with the compound at 5 mg/kg; in short: as §2
Calliphoridae [14] = assay: Mortality percentage on day 5 in Blowfly larvae after their exposure to sera for 48 hours, from the cattle administered with the compound at 5 mg/kg
In short: (§3)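 Calves given single intraruminal 5 mg/kg in 5 mL PEG-200, with vehicle and untreated controls; serum collected daily and fed on saturated dental wick to adult stable flies (20/dish) or ~50 first-instar blowflies; % mortality read after 48 h exposure.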

Calliphoridae [15] = assay: Mortality percentage on day 4 in Blowfly larvae after their exposure to sera for 24 hours, from the cattle administered with the compound at 5 mg/kg; in short: as §2
Stomoxys calcitrans [16] = assay: In vivo insecticidal activity against adult stable fly in serum collected from calves administered with 0.75 mg/kg
Stomoxys calcitrans [17] = assay: Mortality percentage on day 6 in Adult stable flies after their exposure to sera for 24 hours, from the cattle, administered with the compound at 5 mg/kg; in short: as §2
Stomoxys calcitrans [18] = assay: Mortality percentage on day 5 in Adult stable flies after their exposure to sera for 48 hours, from the cattle, administered with the compound at 5 mg/kg; in short: as §3
Calliphoridae [19] = assay: In vivo insecticidal activity against Larval blowfly from calves administered with 1.50 mg/kg; settings: dose 1.5 mg/kg; in short: as §1
Calliphoridae [20] = assay: Mortality percentage on day 0 in Blowfly larvae after their exposure to sera for 24 hours, from the cattle administered with the compound at 5 mg/kg; in short: as §2
Calliphoridae [21] = assay: Mortality percentage on day 3 in Blowfly larvae after their exposure to sera for 48 hours, from the cattle administered with the compound at 5 mg/kg; in short: as §3
Stomoxys calcitrans [22] = assay: Mortality percentage on day 3 in Adult stable flies after their exposure to sera for 48 hours, from the cattle, administered with the compound at 5 mg/kg; in short: as §3
Calliphoridae [23] = assay: Mortality percentage on day 4 in Blowfly larvae after their exposure to sera for 48 hours, from the cattle administered with the compound at 5 mg/kg; in short: as §3
Stomoxys calcitrans [24] = assay: In vitro insecticidal activity against adult stable fly in serum collected from calves administered with 1 mg/kg
Calliphoridae [25] = assay: Mortality percentage on day 7 in Blowfly larvae after their exposure to sera for 24 hours, from the cattle administered with the compound at 5 mg/kg; in short: as §2
Calliphoridae [26] = assay: In vivo insecticidal activity against Larval blowfly from calves administered with 1.0 mg/kg; in short: as §1
Calliphoridae [27] = assay: Mortality percentage on day 3 in Blowfly larvae after their exposure to sera for 24 hours, from the cattle administered with the compound at 5 mg/kg; in short: as §2
Stomoxys calcitrans [28] = assay: Mortality percentage on 1 day in Adult stable flies after their exposure to sera for 24 hours, from the cattle, administered with the compound at 5 mg/kg; in short: as §2
Calliphoridae [29] = assay: Mortality percentage on day 6 in Blowfly larvae after their exposure to sera for 24 hours, from the cattle administered with the compound at 5 mg/kg; in short: as §2
Calliphoridae [30] = assay: Mortality percentage on day 1 in Blowfly larvae after their exposure to sera for 24 hours, from the cattle administered with the compound at 5 mg/kg; in short: as §2
Stomoxys calcitrans [31] = assay: In vitro insecticidal activity against adult stable fly in serum collected from calves administered with 0.75 mg/kg
Stomoxys calcitrans [32] = assay: Mortality percentage on day 7 in Adult stable flies after their exposure to sera for 24 hours, from the cattle, administered with the compound at 5 mg/kg; in short: as §2
Calliphoridae [33] = assay: In vivo insecticidal activity against Larval blowfly from calves administered with 0.75 mg/kg; in short: as §1
Stomoxys calcitrans [34] = assay: Mortality percentage on day 6 in Adult stable flies after their exposure to sera for 48 hours, from the cattle, administered with the compound at 5 mg/kg; in short: as §3
Stomoxys calcitrans [35] = assay: In vitro insecticidal activity against adult stable fly in serum collected from calves administered with 1.50 mg/kg; settings: dose 1.5 mg/kg
Calliphoridae [36] = assay: Mortality percentage on day 6 in Blowfly larvae after their exposure to sera for 48 hours, from the cattle administered with the compound at 5 mg/kg; in short: as §3
Stomoxys calcitrans [37] = assay: Mortality percentage on 0 day in Adult stable flies after their exposure to sera for 24 hours, from the cattle, administered with the compound at 5 mg/kg; in short: as §2
Stomoxys calcitrans [38] = assay: In vivo insecticidal activity against adult stable fly in serum collected from calves administered with 1.50 mg/kg; settings: dose 1.5 mg/kg
Calliphoridae [39] = assay: Mortality percentage on day 2 in Blowfly larvae after their exposure to sera for 24 hours, from the cattle administered with the compound at 5 mg/kg; in short: as §2
Stomoxys calcitrans [40] = assay: Mortality percentage after on day 2 in Adult stable flies after their exposure to sera for 24 hours, from the cattle, administered with the compound at 5 mg/kg; in short: as §2

SMILES: Cc1c(COC(=O)C2C(/C=C(\Cl)C(F)(F)F)C2(C)C)cccc1-c1ccccc1 (stereo not drawn)
- Lowest effective concentration (Stomoxys calcitrans [1]): 25 p.p.m.
- Lowest effective concentration (Calliphoridae [2]): 5 p.p.m.

SMILES: CNC(=O)Oc1cccc2c1OC(C)(C)C2 [CARBOFURAN]
- Lowest effective concentration (Stomoxys calcitrans [1]): 1 p.p.m.
- Lowest effective concentration (Calliphoridae [2]): 5 p.p.m.

SMILES: O=C(/C=C(\[O-])c1cc(Cl)cc(Cl)c1)C(F)(F)F.[Na+]
- Lowest effective concentration (Stomoxys calcitrans [1]): 25 p.p.m.
- Lowest effective concentration (Calliphoridae [2]): 20 p.p.m.

SMILES: O=C(/C=C(\[O-])c1cccc(C(F)(F)F)c1)C(F)(F)C(F)(F)C(F)(F)F.[Na+]
- Lowest effective concentration (Stomoxys calcitrans [1]): 35 p.p.m.
- Lowest effective concentration (Calliphoridae [2]): 40 p.p.m.

SMILES: O=C(/C=C(\[O-])c1ccc(C(F)(F)F)cc1)C(F)(F)C(F)(F)C(F)(F)F.[Na+]
- Lowest effective concentration (Stomoxys calcitrans [1]): 30 p.p.m.
- Lowest effective concentration (Calliphoridae [2]): 35 p.p.m.

SMILES: O=C(/C=C(\[O-])c1ccc(F)c(F)c1)C(F)(F)C(F)(F)C(F)(F)F.[Na+]
- Lowest effective concentration (Stomoxys calcitrans [1]): 25 p.p.m.
- Lowest effective concentration (Calliphoridae [2]): 30 p.p.m.

SMILES: O=C(/C=C(\[O-])c1cc(Cl)cc(Cl)c1)C(F)(F)C(F)(F)C(F)(F)F.[Na+]
- Activity (Stomoxys calcitrans [3]): 4 day of onset
- Activity (Stomoxys calcitrans [4]): 9 day of onset
- Lowest effective concentration (Stomoxys calcitrans [1]): 25 p.p.m.
- Activity (Stomoxys calcitrans [5]): 4 day of onset
- Activity (Stomoxys calcitrans [6]): 3 day of onset
- Activity (Stomoxys calcitrans [7]): 3 day of onset
- Activity (Calliphoridae [8]): 8 day of onset
- Lowest effective concentration (Calliphoridae [2]): 15 p.p.m.
- Activity (Calliphoridae [9]): 5 day of onset

SMILES: O=C(/C=C(\[O-])c1cc(Br)cc(Br)c1)C(F)(F)C(F)(F)C(F)(F)F.[Na+]
- Lowest effective concentration (Stomoxys calcitrans [1]): 25 p.p.m.
- Lowest effective concentration (Calliphoridae [2]): 25 p.p.m.

SMILES: O=C(/C=C(\[O-])c1cc(Cl)cc(Cl)c1)C(F)(F)C(F)(F)F.[Na+]
- Activity (Stomoxys calcitrans [3]): 6 day of onset
- mortality at 5 mg/kg (Stomoxys calcitrans [10]): 0%
- mortality at 5 mg/kg (Calliphoridae [11]): 0%
- Activity (Stomoxys calcitrans [12]): 3 day of onset
- mortality at 5 mg/kg (Stomoxys calcitrans [13]): 45%
- mortality at 5 mg/kg (Calliphoridae [14]): 0%
- mortality at 5 mg/kg (Calliphoridae [15]): 0%
- Activity (Stomoxys calcitrans [16]): 4 day of onset
- Lowest effective concentration (Stomoxys calcitrans [1]): 20 p.p.m.
- mortality at 5 mg/kg (Stomoxys calcitrans [17]): 0%
- Activity (Stomoxys calcitrans [5]): 6 day of onset
- mortality at 5 mg/kg (Stomoxys calcitrans [18]): 80%
- Activity (Calliphoridae [19]): 2 day of onset
- mortality at 5 mg/kg (Calliphoridae [20]): 0%
- mortality at 5 mg/kg (Calliphoridae [21]): 100%
- mortality at 5 mg/kg (Stomoxys calcitrans [22]): 100%
- mortality at 5 mg/kg (Calliphoridae [23]): 50%
- Activity (Stomoxys calcitrans [24]): 3 day of onset
- mortality at 5 mg/kg (Calliphoridae [25]): 0%
- Activity (Calliphoridae [26]): 5 day of onset
- mortality at 5 mg/kg (Calliphoridae [27]): 0%
- mortality at 5 mg/kg (Stomoxys calcitrans [28]): 20%
- mortality at 5 mg/kg (Calliphoridae [29]): 0%
- mortality at 5 mg/kg (Calliphoridae [30]): 0%
- Activity (Stomoxys calcitrans [31]): 4 day of onset
- mortality at 5 mg/kg (Stomoxys calcitrans [32]): 10%
- Activity (Calliphoridae [33]): 4 day of onset
- mortality at 5 mg/kg (Stomoxys calcitrans [34]): 30%
- Activity (Stomoxys calcitrans [35]): 2 day of onset
- mortality at 5 mg/kg (Calliphoridae [36]): 0%
- mortality at 5 mg/kg (Stomoxys calcitrans [37]): 0%
- Activity (Stomoxys calcitrans [38]): 2 day of onset
- Activity (Calliphoridae [8]): 6 day of onset
- mortality at 5 mg/kg (Calliphoridae [39]): 0%
- Lowest effective concentration (Calliphoridae [2]): 40 p.p.m.
- mortality at 5 mg/kg (Stomoxys calcitrans [40]): 55%

SMILES: CC[C@H](C)[C@H]1O[C@]2(C=C[C@@H]1C)C[C@@H]1C[C@@H](C/C=C(\C)[C@@H](O[C@H]3C[C@H](OC)[C@@H](O[C@H]4C[C@H](OC)[C@@H](O)[C@H](C)O4)[C@H](C)O3)[C@@H](C)/C=C/C=C3\CO[C@@H]4[C@H](O)C(C)=C[C@@H](C(=O)O1)[C@]34O)O2 [ABAMECTIN COMPONENT B1A]
- Lowest effective concentration (Stomoxys calcitrans [1]): 10 p.p.m.
- Lowest effective concentration (Calliphoridae [2]): 0.5 p.p.m.

SMILES: O=C(/C=C(\[O-])c1cc(Cl)cc(Cl)c1)C(F)(F)C(F)F.[Na+]
- Lowest effective concentration (Stomoxys calcitrans [1]): 20 p.p.m.
- Activity (Stomoxys calcitrans [7]): 5 day of onset
- Lowest effective concentration (Calliphoridae [2]): 25 p.p.m.

SMILES: O=C(/C=C(\[O-])c1ccc(Cl)cc1)C(F)(F)C(F)(F)C(F)(F)F.[Na+]
- Lowest effective concentration (Stomoxys calcitrans [1]): 25 p.p.m.
- Lowest effective concentration (Calliphoridae [2]): 50 p.p.m.

SMILES: O=C(/C=C(\[O-])c1ccc(Cl)c(Cl)c1)C(F)(F)C(F)(F)C(F)(F)F.[Na+]
- Lowest effective concentration (Stomoxys calcitrans [1]): 25 p.p.m.
- Lowest effective concentration (Calliphoridae [2]): 30 p.p.m.
